STAT3 blocker – STAT3 signaling inhibition; U3A cells, IL-6 STAT3-luciferase reporter, luminescence; host cell line lacks STAT1; inhibition, % at 5.5 µM; 0.89% of 190,000 active;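 active = inhibition above the mean inhibition across all screened compounds plus 3 SD, cut at about 44% in these data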;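 note: 0% = DMSO only wells and 100% = 100 µM nifuroxazide control wells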
STAT3 act-1 – increases IL-6 driven STAT3 reporter signal | activation (% of control), % at 5.6 µM | AID 871 | 0.91% of 190,000 active | U3A cells, IL-6 STAT3-luciferase reporter, luminescence; 100% = signal with IL-6 EC80 alone;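 active = activation above the screen-wide mean of compound activation plus 3 SD, cut at about 130% in these data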;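 note: 0% = background luminescence of wells with medium and substrate only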
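Material: human U3A cells carrying STAT3-luciferase construct. Measured by: reporter luminescence signal. Timing: compound 1 h, then IL-6 6 h at 37 °C.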
HSP90 refold inh – inhibitors of HSP90 luciferase refolding in rabbit reticulocyte lysate; AID 1789; 0.91% of 290,000 active; inhibition, % at 5.6 µM; luciferase refolding luminescence, 3 h;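 active = inhibition above the screen-wide mean plus 3 SD, computed separately per campaign, cut at about 16% in these data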;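 note: 0% = DMSO wells and 100% = 60 µM geldanamycin wells; inhibitors lower the luminescence because luciferase stays unfolded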
STAT1 inh – STAT1 signaling inhibition | NIH 3T3 STAT1-luciferase reporter, IFN-gamma, luminescence | inhibition, % at 5.5 µM | 0.35% of 200,000 active | AID 920;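 active = inhibition above a set limit, the mean inhibition across all tested compounds plus 3 SD, cut at about 34% in these data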;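 note: 0% = IFN-gamma with DMSO and 100% = IFN-gamma with 300 µM nifuroxazide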
STAT3 act-2 – STAT3 activation, confirmation assay. shares compounds with STAT3 act-1. U3A STAT3-luciferase reporter, IL-6 potentiation, luminescence; U3A cells lack STAT1; 100 means same as IL-6 alone. potentiation (% of control), % at 5.7 µM. 64% of 1,200 active;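 active = percent activation of the STAT3 luciferase reporter above a set limit taken from the earlier primary screen, cut at about 130% in these data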;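 note: 0% = background signal of medium plus substrate and 100% = median of IL-6 with DMSO wells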
NFkB act STAT3ct – NF-kappaB activation in STAT3 activator counter-screen; shares compounds with STAT3 act-1; human cells, NF-kappaB reporter activation; activation (% of control), % at 5.7 µM; 11% of 1,200 active; AID 1309; in the data active = activation above about 120%;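 note: reporter induced by TNF-alpha stimulation; 100% = median of stimulated DMSO wells and 0% = no signal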
STAT1 act – activates STAT1, counter-screen to STAT3 activators. shares compounds with STAT3 act-1. NIH 3T3 STAT1-luciferase reporter, IFN-gamma, luminescence. activation (% of control), % at 5.7 µM. 13% of 1,200 active. AID 1318;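 active = activation above the solvent-only control well mean plus 3 SD, set per screening run, cut at about 120% in these data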;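 note: 100% = IFN-gamma with DMSO median signal so 100% means no change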
An asterisk follows results filed as active; · = no result given. Hits are enriched below; roughly 2% of the tested compounds scored in any of these assays.

SMILES	STAT3 blocker	STAT3 act-1	HSP90 refold inh	STAT1 inh	STAT3 act-2	NFkB act STAT3ct	STAT1 act
Cc1cc(OCC(=O)N(C(C)C)C(C)C)cc(C)c1Br	-3	101	9	-3	·	·	·
CCOC(=O)Cn1c(=O)c(-c2ccccc2NCc2ccccc2)nc2ccccc21	-39	136*	5	2	127	98	95
COCCNC(=O)c1cc2c(-c3ccc(Cl)cc3)nn(C)c2s1	-52	152*	-1	-7	139*	103	94
Cc1sc2nc(N)sc2c1C	-62	162*	0	4	147*	105	91
COC(=O)C1=C(NC(=O)c2ccc(Br)cc2)CCS1	-34	146*	3	-6	133*	108	108
COC(=O)c1ccc(N2CCN(CC(=O)c3ccc(-c4ccccc4)cc3)CC2)c([N+](=O)[O-])c1	-43	144*	1	-9	138*	108	124*
CCc1ccc(NC(=O)c2cnc3scc(C)n3c2=O)cc1	-68	154*	-5	-32	165*	115	138*
CCOCC(=O)N1CCc2ccccc21	-60	151*	2	-1	139*	103	97
COc1ccccc1NC(=O)CNC(=O)c1ccc(Br)o1	·	·	2	·	·	·	·
COc1nc(-c2ccc(C)cc2)ccc1-c1noc(-c2ccco2)n1	-12	112	9	-16	·	·	·
CC(Oc1ccccc1)C(=O)Nc1ccccc1O (configuration not stated)	-36	137*	-1	3	122	104	100
COC(=O)c1ccccc1S(=O)(=O)Nc1ccc2cn[nH]c2c1	-47	143*	-1	-8	129	106	103
CSCC[C@H](NC(=O)[C@@H]1CSC2c3ccccc3C(=O)N21)C(=O)NCc1ccco1 (some centres not stated)	·	·	0	·	·	·	·
COc1ccc(N(Cc2cc3cc(C)ccc3[nH]c2=O)C(C)=O)cc1	·	·	2	·	·	·	·
CCCSc1nnc(Sc2nnnn2-c2ccccc2)s1	-83	178*	0	10	147*	103	90
O=C(Cc1cn(Cc2cccc(Cl)c2)c2ccccc12)N1CCCCCC1	-7	106	-4	2	·	·	·
CC(C)CN(C(=O)CCc1ccccc1)c1c(N)n(CC(C)C)c(=O)[nH]c1=O	-6	104	1	-2	·	·	·
Cc1c(C(=O)NCc2cccnc2)oc2ccc(S(=O)(=O)N3CC(C)CC(C)C3)cc12 (configuration not stated)	-46	136*	0	2	160*	102	102
CCCOc1ccc(-c2nc(OC)c3ccccc3n2)cc1	-42	142*	-5	-7	152*	105	100
COc1ccccc1/C=C(/CC(=O)NCc1ccccc1)c1nc2ccccc2s1	-19	116	2	11	·	·	·
NC(=O)c1cc2cc(Br)ccc2o/c1=N/NC(=O)c1cccc(F)c1	·	·	-1	·	·	·	·
Cn1/c(=N/N=C/c2ccc(Cl)c([N+](=O)[O-])c2)sc2ccccc21	-57	156*	-2	4	148*	108	113
CC(C)(C)c1ccccc1NC(=O)c1c(O)c2cccc3c2n(c1=O)CC3	-48	149*	3	3	144*	105	99
c1ccc(-c2nc(CSc3nnc(-c4cccs4)o3)cs2)cc1	-67	161*	-2	-6	168*	112	121*
COc1ccc(O)c(-c2cc(-c3ccccc3Cl)[nH]n2)c1	·	·	-9	·	·	·	·
SMILES	STAT3 blocker	STAT3 act-1	HSP90 refold inh	STAT1 inh	STAT3 act-2	NFkB act STAT3ct	STAT1 act
Cc1cccc(C)c1NC(=O)CN(C)CC(=O)Nc1cc(Cl)ccc1C#N	-39	138*	4	11	125	103	95
CCOC(=O)N1CCC(NC(=O)c2cc3c(-c4ccc(Cl)cc4)nn(C)c3s2)CC1	-56	151*	2	12	124	96	90
CCOC(=O)c1[nH]c2ccccc2c1NC(=S)Nc1cc(C)ccc1C	-64	155*	5	7	150*	98	87
Cc1cc(=O)n2nc(N3CCC(C(=O)NCc4ccc(Cl)cc4)CC3)sc2n1	·	·	-3	·	·	·	·
CC(C)C/C(O)=C/c1nc2cc(Cl)ccc2oc1=O	-9	109	6	24	·	·	·
O=C(NC1CCCC1)C1CC(O)CN1C(=O)Nc1ccccc1 (configuration not stated)	·	·	-2	·	·	·	·
CN/N=C(\Cc1nc2ccccc2[nH]1)c1ccc([N+](=O)[O-])cc1	-34	136*	2	-16	166*	119	116
O=C(NCCc1nccs1)C1CCC(=O)N(CCc2ccc(Cl)cc2)C1 (configuration not stated)	·	·	-5	·	·	·	·
COc1ccc(N2CCN(CCNC(=O)Nc3ccc([N+](=O)[O-])cc3OC)CC2)cc1	·	·	-2	·	·	·	·
O=C(Cc1ccccc1)Nn1c(O)c(/C=C2\C=Nc3ccccc32)sc1=S	-91	170*	5	-4	116	106	102
O=C(NCc1ccco1)C1(c2ccccc2)CCCC1	2	102	-3	7	·	·	·
CC(=O)N1c2ccccc2Nc2ccccc21	-1	100	2	8	·	·	·
O=S(=O)(c1ccc(NCc2ccccc2)cc1)N1CCOCC1	·	·	-2	·	·	·	·
O=C(C1CCCN(S(=O)(=O)c2cccc3cccnc23)C1)N1CCc2ccccc21 (configuration not stated)	-35	138*	1	7	135*	101	99
COC(=O)c1sccc1NC(=O)c1c(C)noc1C	5	99	-2	-9	·	·	·
Cc1nc2nc(-c3ccccc3)nn2c(C)c1Cl	-92	179*	1	-15	169*	126*	138*
CCOc1ccc(-n2c(SCC(=O)Nc3cc(C)on3)nc3c(c2=O)SCC3)cc1	·	·	2	·	·	·	·
Cc1sc2nc(SCC(=O)N3CCOCC3)[nH]c(=O)c2c1-c1ccccc1	·	·	-1	·	·	·	·
COc1cccc(-c2nc(Oc3cccc(C)c3C)c3ccccc3n2)c1O	-50	140*	3	11	136*	98	95
Cc1cccc(C)c1NC(=O)CN(C)CC(=O)Nc1ccc(F)c(Cl)c1	-4	106	-1	-4	·	·	·
CN(C)CCCNC(=O)c1cc2c3ccccc3n(C)c2s1	-12	115	1	-9	·	·	·
O=C(OCc1ccc(Cl)c(Cl)c1)c1ccc[nH]1	·	·	1	·	·	·	·
O=c1[nH]c(C2CCN(S(=O)(=O)c3ccc4c(c3)OCCO4)CC2)nc2c1nnn2Cc1ccccc1	·	·	9	·	·	·	·
COc1cc(OC)cc(-c2nc3ccccc3s2)c1	-124	203*	-1	-26	180*	127*	139*
